{"source": "ChEMBL document CHEMBL1124933", "about": "“Benzodiazepine receptor binding activity of 8-substituted-9-(3-substituted-benzyl)-6-(dimethylamino)-9H-purines” (J Med Chem, 1990)", "key": {"[1]": {"biological_target": "GABA-A receptor; anion channel", "test": "Inhibition of specific binding of 1.5 nM [3H]diazepam to rat brain benzodiazepine receptors"}, "Rattus norvegicus": {"system": "Rattus norvegicus", "test": "Percent change in Geller-Seifter conflict schedule was determined in Long-Evans rats after (po) administration of gavage of 25 mg/kg", "format": "functional", "method_in_brief": "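Long-Evans rats on a modified Geller-Seifter operant conflict schedule, with conflict-period responding scored. Compounds given by oral gavage as a 0.5% methylcellulose suspension at 25 mg/kg. Chlordiazepoxide reference given at 20 mg/kg.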"}}}
{"smiles": "CN(C)c1ncnc2c1nc(Br)n2Cc1cccc(NS(C)(=O)=O)c1", "values": [{"measurement": "IC50", "setting": "[1]", "result": 1500, "unit": "nM"}]}
{"smiles": "CN(C)c1ncnc2c1nc(O)n2Cc1cccc(NC=O)c1", "values": [{"measurement": "Change", "setting": "Rattus norvegicus", "result": -15, "unit": "%"}, {"measurement": "IC50", "setting": "[1]", "result": 130, "unit": "nM"}]}
{"smiles": "CNc1nc2c(N(C)C)ncnc2n1Cc1cccc(NC=O)c1", "values": [{"measurement": "IC50", "setting": "[1]", "result": 360, "unit": "nM"}]}
{"smiles": "CN(C)c1ncnc2c1nc(O)n2Cc1cccc(N)c1", "values": [{"measurement": "IC50", "setting": "[1]", "result": 1800, "unit": "nM"}]}
{"smiles": "CN(C)c1ncnc2c1nc(N(C)C)n2Cc1cccc(NC=O)c1", "values": [{"measurement": "Change", "setting": "Rattus norvegicus", "result": 0, "unit": "%"}, {"measurement": "IC50", "setting": "[1]", "result": 110, "unit": "nM"}]}
{"smiles": "CNc1nc2c(N(C)C)ncnc2n1Cc1ccccc1", "values": [{"measurement": "IC50", "setting": "[1]", "result": 17000, "unit": "nM"}]}
{"smiles": "CN(C)c1ncnc2c1ncn2Cc1cccc(NC=O)c1", "values": [{"measurement": "Change", "setting": "Rattus norvegicus", "result": -2, "unit": "%"}, {"measurement": "IC50", "setting": "[1]", "result": 34, "unit": "nM"}]}
{"smiles": "CN(C)c1ncnc2c1nc(Cl)n2Cc1cccc(N)c1", "values": [{"measurement": "Change", "setting": "Rattus norvegicus", "result": 15, "unit": "%"}, {"measurement": "IC50", "setting": "[1]", "result": 190, "unit": "nM"}]}
{"smiles": "COC(=O)Nc1cccc(Cn2c(Br)nc3c(N(C)C)ncnc32)c1", "values": [{"measurement": "IC50", "setting": "[1]", "result": 5300, "unit": "nM"}]}
{"smiles": "COc1nc2c(N(C)C)ncnc2n1Cc1cccc(N)c1", "values": [{"measurement": "Change", "setting": "Rattus norvegicus", "result": 13, "unit": "%"}, {"measurement": "IC50", "setting": "[1]", "result": 1000, "unit": "nM"}]}
{"smiles": "CN(C)c1ncnc2c1nc(N(C)C)n2Cc1ccccc1", "values": [{"measurement": "IC50", "setting": "[1]", "result": 5700, "unit": "nM"}]}
{"smiles": "COc1nc2c(N(C)C)ncnc2n1Cc1ccccc1", "values": [{"measurement": "IC50", "setting": "[1]", "result": 5400, "unit": "nM"}]}
{"smiles": "CNc1nc2c(N(C)C)ncnc2n1Cc1cccc(N)c1", "values": [{"measurement": "IC50", "setting": "[1]", "result": 7300, "unit": "nM"}]}
{"smiles": "CN(C)c1ncnc2c1nc(Br)n2Cc1cccc(NC=O)c1", "values": [{"measurement": "Change", "setting": "Rattus norvegicus", "result": 9, "unit": "%"}, {"measurement": "IC50", "setting": "[1]", "result": 11, "unit": "nM"}]}
{"smiles": "CN(C)c1ncnc2c1nc(N(C)C)n2Cc1cccc(N)c1", "values": [{"measurement": "Change", "setting": "Rattus norvegicus", "result": -3, "unit": "%"}, {"measurement": "IC50", "setting": "[1]", "result": 600, "unit": "nM"}]}
{"smiles": "Cc1nc2c(N(C)C)ncnc2n1Cc1ccccc1", "values": [{"measurement": "IC50", "setting": "[1]", "result": 8500, "unit": "nM"}]}
{"smiles": "CN(C)c1ncnc2c1nc(Br)n2Cc1cccc(N)c1", "values": [{"measurement": "Change", "setting": "Rattus norvegicus", "result": 2, "unit": "%"}, {"measurement": "IC50", "setting": "[1]", "result": 110, "unit": "nM"}]}
{"smiles": "CC(=O)Nc1cccc(Cn2c(Br)nc3c(N(C)C)ncnc32)c1", "values": [{"measurement": "Change", "setting": "Rattus norvegicus", "result": 3, "unit": "%"}, {"measurement": "IC50", "setting": "[1]", "result": 840, "unit": "nM"}]}
{"smiles": "CN(C)c1ncnc2c1nc(Br)n2Cc1ccccc1", "values": [{"measurement": "IC50", "setting": "[1]", "result": 3000, "unit": "nM"}]}
{"smiles": "CN(C)c1ncnc2c1nc(Br)n2Cc1cccc(NC(N)=O)c1", "values": [{"measurement": "Change", "setting": "Rattus norvegicus", "result": 9, "unit": "%"}, {"measurement": "IC50", "setting": "[1]", "result": 25, "unit": "nM"}]}
{"smiles": "CN(C)c1ncnc2c1nc(Br)n2Cc1cccc(NC(=O)c2ccccc2)c1", "values": [{"measurement": "IC50", "setting": "[1]", "result": 8000, "unit": "nM"}]}
